Test results taken from ChEMBL document CHEMBL4431330, “3-Arylpropionylhydroxamic acid derivatives as Helicobacter pylori urease inhibitors: Synthesis, molecular docking and biological evaluation” (Bioorg Med Chem, 2016).
The source made the active and inactive calls. The rule behind the calls is not given here.

Columns and labels:
[1] = molecular target: T1, Urease subunit alpha/Urease subunit beta (Helicobacter pylori (strain ATCC 700392 / 26695) (Campylobacterpylori), UniProt P69996); test: Inhibition of Helicobacter pylori urease using urea as substrate assessed as ammonia production after 50 mins by indophenol method; assay type: protein-complex assay
T1 sequence (P69996 whole entry): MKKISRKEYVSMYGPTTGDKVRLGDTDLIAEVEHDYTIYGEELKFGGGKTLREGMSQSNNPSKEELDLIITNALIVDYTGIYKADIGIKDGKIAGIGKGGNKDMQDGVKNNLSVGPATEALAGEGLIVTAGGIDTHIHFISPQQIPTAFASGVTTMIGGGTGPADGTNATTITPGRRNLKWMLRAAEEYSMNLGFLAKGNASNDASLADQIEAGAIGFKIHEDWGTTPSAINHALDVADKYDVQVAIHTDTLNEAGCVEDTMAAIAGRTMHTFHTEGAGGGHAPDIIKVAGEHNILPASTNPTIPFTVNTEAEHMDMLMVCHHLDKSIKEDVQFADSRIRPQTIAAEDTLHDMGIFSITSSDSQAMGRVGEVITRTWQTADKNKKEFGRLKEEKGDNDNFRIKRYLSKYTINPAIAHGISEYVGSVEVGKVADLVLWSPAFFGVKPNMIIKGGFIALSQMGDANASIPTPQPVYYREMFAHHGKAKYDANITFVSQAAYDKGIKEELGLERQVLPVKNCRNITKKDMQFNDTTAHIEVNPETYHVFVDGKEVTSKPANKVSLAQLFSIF
T1 sequence (P14916 whole entry, further chain): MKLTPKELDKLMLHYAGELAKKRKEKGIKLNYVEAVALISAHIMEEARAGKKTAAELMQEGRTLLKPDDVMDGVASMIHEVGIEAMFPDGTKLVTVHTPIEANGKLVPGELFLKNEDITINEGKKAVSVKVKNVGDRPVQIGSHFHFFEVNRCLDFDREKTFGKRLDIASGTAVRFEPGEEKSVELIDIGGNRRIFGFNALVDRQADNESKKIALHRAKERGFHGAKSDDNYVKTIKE
Procedure, shortened: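 Urease prepared from H. pylori grown 24 h at 37 °C in Brucella broth with 10% heat-inactivated horse serum under microaerobic conditions. Cells washed in PBS pH 7.4, sonicated with protease inhibitors, desalted on Sephadex G-25, stored in glycerol at 4 °C. Enzyme (10 U) pre-incubated with compound 50 min at 37 °C. Ammonia read by absorbance (indophenol method).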

[2] = molecular target: T1, Urease subunit alpha/Urease subunit beta; test: Substrate inhibition of Helicobacter pylori urease in presence of >4 mM urea by indophenol method; assay type: protein-complex assay
Procedure, shortened: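 No inhibitor. H. pylori urease velocity (indophenol ammonia read-out) was measured against a range of urea concentrations. Km and the substrate-inhibition constant Ksi were obtained by nonlinear least-squares fitting of V = Vmax[S]/(Km + [S] + [S]²/Ksi).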

[3] = Protein binding in rabbit plasma after 20 mins by ultra-filtration method; assay type: ADME, cell-free, Oryctolagus cuniculus; conditions: read-out: PPB (converted)
Procedure, shortened: (§1)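 Ultrafiltration, in triplicate. Compound was incubated with human plasma or freshly collected rabbit plasma for 20 min at 37 °C. Samples were then centrifuged through filter devices at 5000 r/min for 15 min at 37 °C. Initial plasma and ultrafiltrate were diluted 8-fold and read by UV-vis. Nonspecific membrane binding was corrected using PBS spiked at the same concentration. % bound = (1 − Cf/(C0(1−NBS)))×100.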

[4] = molecular target: T2, Urease subunit alpha/Urease subunit beta (Helicobacter pylori (strain ATCC 700392 / 26695) (Campylobacterpylori)) (UniProt P69996+P14916); test: Potency index, ratio of acetohydroxamic acid IC50 to compound IC50 for Helicobacter pylori urease; assay type: protein-complex assay
T2 sequence (P14916 whole entry, looked up): as the sequence (P14916 whole entry, further chain) above
T2 sequence (P69996 whole entry, looked up): as the sequence (P69996 whole entry) above
Procedure, shortened: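 Ratio of the acetohydroxamic acid IC50 to the compound IC50. […] Ammonia formed from urea was then read by the Weatherburn indophenol method.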

[5] = molecular target: T1, Urease subunit alpha/Urease subunit beta; test: Inhibition of Helicobacter pylori urease using urea as substrate assessed as inhibition constant for enzyme-inhibitor complex by non-linear fitting analysis; assay type: protein-complex assay
Procedure, shortened: (§2)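 Urease came from H. pylori grown 24 h at 37 °C in Brucella broth with 10% heat-inactivated horse serum under microaerobic conditions. Washed cells were sonicated with protease inhibitors, desalted on Sephadex G-25, and stored in glycerol. Ammonia production rate (indophenol) was measured across urea gradients below 4 mM at each inhibitor level. V–[S] curves were fitted nonlinearly. Fitted constants b and c were plotted linearly against [I], and Ki and Ki′ were taken from the X-axis intercepts.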

[6] = molecular target: T1, Urease subunit alpha/Urease subunit beta; test: Inhibition of Helicobacter pylori urease using urea as substrate assessed as inhibition constant for enzyme-urea-inhibitor complex by non-linear fitting analysis; assay type: protein-complex assay; procedure, shortened: as §2
[7] = Protein binding in human plasma after 20 mins by ultra-filtration method; assay type: ADME, cell-free; conditions: read-out: PPB (converted); procedure, shortened: as §1
[8] = molecular target: T2, Urease subunit alpha/Urease subunit beta (Helicobacter pylori (strain ATCC 700392 / 26695) (Campylobacterpylori)); test: Mixed inhibition of Helicobacter pylori urease assessed as dissociation of enzyme-urea-inhibitor complex by non-linear fitting analysis

## COc1ccccc1C(O)CC(=O)N(C)O (stereo not drawn)
[1]
  IC50: 84 µM

## NC(N)=O [UREA]
[2]
  Ki: 6470 µM

## O=C(CC(O)c1cc(Cl)ccc1O)NO (stereo not drawn)
[3]
  fraction unbound at 20 min: 0.548
[1]
  IC50: 1.1 µM
[4]
  Ratio IC50: > 20
[5]
  Ki: 4.79 µM
[6]
  Ki: 1.21 µM
[7]
  fraction unbound at 20 min: 0.472
[8]
  inhibition: Active

## COc1ccc(C(O)CC(=O)N(C)O)cc1 (stereo not drawn)
[1]
  IC50: 328 µM

## CN(O)C(=O)CC(O)c1cccc(Cl)c1Cl (stereo not drawn)
[1]
  IC50: 95.8 µM

## O=C(CC(O)c1cc(Cl)ccc1OCc1ccccc1)NO (stereo not drawn)
[3]
  fraction unbound at 20 min: 0.562
[1]
  IC50: 0.15 µM
[4]
  Ratio IC50: > 20
[5]
  Ki: 0.404 µM
[6]
  Ki: 0.373 µM
[7]
  fraction unbound at 20 min: 0.626
[8]
  inhibition: Active

## CN(O)C(=O)CC(O)c1ccc(Cl)cc1Cl (stereo not drawn)
[1]
  IC50: 367 µM

## CN(O)C(=O)CC(O)c1cc(Cl)ccc1OCc1ccccc1 (stereo not drawn)
[1]
  IC50: 26.2 µM

## CN(O)C(=O)CC(O)c1cc(Cl)ccc1O (stereo not drawn)
[1]
  IC50: 30.5 µM

## COc1ccc(C(O)CC(=O)N(C)O)cc1OC (stereo not drawn)
[1]
  IC50: 405 µM

## CN(O)C(=O)CC(O)c1c(Cl)cccc1Cl (stereo not drawn)
[1]
  IC50: 77.9 µM

## CN(O)C(=O)CC(O)c1ccc(N(C)C)cc1 (stereo not drawn)
[1]
  IC50: 287 µM

## CN(O)C(=O)CC(O)c1cccc(F)c1 (stereo not drawn)
[1]
  IC50: 71.2 µM

## CN(O)C(=O)CC(O)c1cccc(Br)c1 (stereo not drawn)
[1]
  IC50: 78.2 µM

## CN(O)C(=O)CC(O)c1ccc(Br)cc1 (stereo not drawn)
[1]
  IC50: 97.6 µM

## CN(O)C(=O)CC(O)c1ccc(OCc2ccccc2)cc1 (stereo not drawn)
[1]
  IC50: 198 µM

## CN(O)C(=O)CC(O)c1ccc(OCc2ccccc2)c(OCc2ccccc2)c1 (stereo not drawn)
[1]
  IC50: 376 µM

## O=C(CC(O)c1ccc(Cl)cc1Cl)NO (stereo not drawn)
[1]
  IC50: 13.4 µM

## CC(=O)NO [ACETOHYDROXAMIC ACID]
[1]
  IC50: 23.8 µM

## CN(O)C(=O)CC(O)c1ccc(Cl)cc1 (stereo not drawn)
[1]
  IC50: 87.4 µM

## COc1cccc(C(O)CC(=O)N(C)O)c1 (stereo not drawn)
[1]
  IC50: 89.2 µM

## CN(O)C(=O)CC(O)c1ccc(Cl)c(Cl)c1 (stereo not drawn)
[1]
  IC50: 90.4 µM

## CN(O)C(=O)CC(O)c1cccc(Cl)c1 (stereo not drawn)
[1]
  IC50: 48 µM

## CN(O)C(=O)CC(O)c1ccccc1Cl (stereo not drawn)
[1]
  IC50: 56.6 µM

## COc1cc(C(O)CC(=O)N(C)O)ccc1OCc1ccccc1 (stereo not drawn)
[1]
  IC50: 258 µM

## CN(O)C(=O)CC(O)c1ccc(F)cc1 (stereo not drawn)
[1]
  IC50: 77.2 µM
